Active and inactive are the calls of the source. The rule behind the calls is not given here.
Tests used:
Namalwa [1] = experiment: Activation of Namalwa cell expressing CD1D-TCR in human MAD11 cells assessed as TH1-mediated IFN-gamma secretion after 6 hrs by ELISA relative to KRN7000; format: cell-based
Procedure, shortened: (§1)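 APCs (hCD1d-transduced HeLa or Namalwa) plated 30000/well, loaded overnight at 37 °C with glycolipid titration in DMSO, washed twice. Vα24/Vβ11-sorted human iNKT line (15000 cells, no IL-2) added for 6 h at 37 °C. Supernatant IFN-γ measured by ELISA. No-glycolipid background subtracted. Mean of triplicates, SD shown. KRN7000 reference; untransduced APCs as negative control.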

MAD11 [2] = experiment: Activation of Hela cell expressing human CD1D-TCR in human MAD11 cells assessed as TH1-mediated IFN-gamma secretion after 6 hrs by ELISA relative to KRN7000; format: cell-based; procedure, shortened: as §1
Namalwa [3] = experiment: Activation of Namalwa cell expressing CD1D-TCR in human MAD11 cells assessed as TH2-mediated IL-13 secretion after 48 hrs by ELISA relative to KRN7000; format: functional, cell-based
Procedure, shortened: (§2)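 The hCD1d-transduced HeLa or Namalwa presenting cells were plated at 7500/well and pulsed overnight at 37 °C with increasing glycolipid concentrations in DMSO, then washed. 15000 sorted human iNKT cells were added without IL-2 for 48 h at 37 °C. IL-13 in supernatant was measured by ELISA, minus background without glycolipid. Triplicate mean ± SD, with KRN7000 as reference.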

Mus musculus [4] = experiment: Induction of CD1D-TCR-dependent NKT cell activation in C57BL/6J mouse assessed as IFN-gamma production at 100 ug/kg, ip relative to KRN7000; format: functional
Procedure, shortened: (§3)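 Female C57BL/6J mice, 6–8 weeks old, given 100 μg/kg glycolipid ip in 0.1 mL of 10% DMSO in 0.9% NaCl. Sera collected at several time points after injection; six mice per time point. Serum IFN-γ, IL-4 and TNF-α measured by ELISA. Time courses compared as area under the curve against KRN7000.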

MAD11 [5] = experiment: Activation of Hela cell expressing human CD1D-TCR in human MAD11 cells assessed as TH1-mediated TNFalpha secretion after 6 hrs relative to control; format: cell-based
Procedure, shortened: (§4)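 Human CD1d-transduced HeLa or Namalwa cells, 30000/well, incubated overnight at 37 °C with graded glycolipid (DMSO), washed twice, then cocultured 6 h at 37 °C with 15000 Vα24+/Vβ11+ human iNKT cells in RPMI without IL-2. TNF-α in cell-free supernatant measured by WEHI 164 cytotoxicity (MTT). No-glycolipid background subtracted. Mean of triplicates; at least 3 experiments.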

Mus musculus [6] = experiment: Induction of CD1D-TCR-dependent NKT cell activation in C57BL/6J mouse assessed as ratio of IFNgamma/IL-4 production at 100 ug/kg, ip relative to KRN7000; format: functional
Procedure, shortened: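 Female C57BL/6J mice, 6–8 weeks old, received 100 μg/kg ip in 0.1 mL of 10% DMSO/0.9% NaCl. Serial serum samples were taken, six mice per time point. IFN-γ and IL-4 were measured by ELISA, and the ratio of AUC IFN-γ to AUC IL-4 was computed.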

Namalwa [7] = experiment: Activation of Namalwa cell expressing CD1D-TCR in human MAD11 cells assessed as TH1-mediated TNFalpha secretion after 6 hrs relative to control; format: cell-based; procedure, shortened: as §4
Mus musculus [8] = experiment: Induction of CD1D-TCR-dependent NKT cell activation in C57BL/6J mouse assessed as TNF-alpha production at 100 ug/kg, ip relative to KRN7000; format: functional; procedure, shortened: as §3
Mus musculus [9] = experiment: Induction of CD1D-TCR-dependent NKT cell activation in C57BL/6J mouse assessed as IL-4 production at 100 ug/kg, ip relative to KRN7000; format: functional; procedure, shortened: as §3
MAD11 [10] = experiment: Activation of Hela cell expressing human CD1D-TCR in human MAD11 cells assessed as TH2-mediated IL-13 secretion after 48 hrs by ELISA relative to KRN7000; format: functional, cell-based; procedure, shortened: as §2
Mus musculus [11] = experiment: Induction of CD1D-TCR-dependent NKT cell activation in C57BL/6J mouse assessed as IFN-gamma production at 100 ug/kg, ip measured after 8 hrs relative to KRN7000; format: functional; procedure, shortened: as §3

Row | Compound | Activity (Namalwa [1]) | Activity (MAD11 [2]) | Activity (Namalwa [3]) | Activity (Mus musculus [4]) | Activity (MAD11 [5]) | Ratio (Mus musculus [6]) | Activity (Namalwa [7]) | Activity (Mus musculus [8]) | Ratio (Mus musculus [9]) | Activity (MAD11 [10]) | Activity (Mus musculus [11])
1 | CCCCCCCCCCCCCCCCCCCCCCCCCC(=O)N[C@H](CCCCCCCCCCCCCCC)CO[C@H]1O[C@H](CO)[C@H](O)[C@H](O)[C@H]1O | Active | Active | Active | 70% | Active | 1.86 | Active | 40% | 0.35 | Active | 
2 | CCCCCCCCCCCCCCCCCCCCCCCCCC(=O)N[C@@H](CO[C@H]1O[C@H](CO)[C@H](O)[C@H](O)[C@H]1O)C(F)(F)CCCCCCCCCCCCCCC | Active | Active | Active |  | Active | 1.31 | Active | 32% | 0.35 | Active | Active
3 | CCCCCCCCCCCCCCCCCCCCCCCCCC(=O)N[C@@H](CO[C@H]1O[C@H](CO)[C@H](O)[C@H](O)[C@H]1O)[C@H](F)CCCCCCCCCCCCCC | Active | Active | Active |  | Active | 0.78 | Active | 23% | 0.35 | Active | 30%
4 | CCCCCCCCCCCCCCCCCCCCCCCCCC(=O)N[C@@H](CO[C@H]1O[C@H](CO)[C@H](O)[C@H](O)[C@H]1O)[C@H](O)[C@H](O)CCCCCCCCCCCCCC | Active | Active | Active |  | Active |  | Active |  |  | Active | 

— ChEMBL document CHEMBL2029280, “3-fluoro- and 3,3-difluoro-3,4-dideoxy-KRN7000 analogues as new potent immunostimulator agents: total synthesis and biological evaluation in human invariant natural killer T cells and mice” (2012)
